Assay results published in ChEMBL document CHEMBL1139923, “Biological evaluation of de-O-sulfonated analogs of salacinol, the role of sulfate anion in the side chain on the alpha-glucosidase inhibitory activity” (Bioorg Med Chem, 2007).
Active and inactive are the calls of the source. No cut-off for these calls is given here.

Legend:
[1] = Inhibition of rat intestinal sucrase
Outline: (§1)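 Sucrose (74 mM in the substrate solution, 0.1 M maleate buffer) was the substrate for intestinal α-glucosidase. Test compound was added from a DMSO stock diluted in buffer (2.5% DMSO final) along with enzyme. The mixture ran 30 min at 37 °C and was halted by boiling for 2 min. Released glucose was quantified by the glucose-oxidase method.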

[2] = organism: Rattus norvegicus; test: Inhibition of rat intestinal sucrase at 400 ug/ml; outline: as §1
[3] = organism: Rattus norvegicus; test: Inhibition of rat intestinal maltase at 1092 uM
Outline: (§2)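 Intestinal α-glucosidase from the in vitro assay with maltose as substrate, 74 mM in the substrate solution. Compound was dissolved in DMSO and diluted in 0.1 M maleate buffer, giving 2.5% DMSO final. Substrate, compound and enzyme solutions were incubated at 37 °C for 30 min, stopped by 2 min in boiling water, and glucose was measured by glucose-oxidase.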

[4] = Inhibition of rat intestinal maltase; outline: as §2
[5] = organism: Rattus norvegicus; test: Inhibition of rat intestinal maltase at 400 ug/ml; outline: as §2

| SMILES | IC50 [1] [µM] | inhibition [2] [%] | Activity [3] | IC50 [4] [µM] | inhibition [5] [%] |
| --- | --- | --- | --- | --- | --- |
| O=S(=O)([O-])O[C@@H](CO)[C@H](O)C[S@+]1C[C@@H](O)[C@H](O)[C@H]1CO [SALACINOL] | 2.5 | – | – | 9.6 | – |
| O=S(=O)([O-])O[C@@H](CO)[C@H](O)C[S@@+]1C[C@H](O)[C@@H](O)[C@@H]1CO | > 1200 | 21 | – | > 1200 | 18 |

The next lines start with the values.

| IC50 [1] [µM] | inhibition [2] [%] | Activity [3] | IC50 [4] [µM] | inhibition [5] [%] | SMILES |
| --- | --- | --- | --- | --- | --- |
| > 1090 | 48 | inactive | > 1090 | – | OC[C@H](O)[C@H](O)C[S@@+]1C[C@H](O)[C@@H](O)[C@@H]1CO |
| 3.5 | – | – | 14 | – | OC[C@@H]1[C@@H](O)[C@H](O)C[S@@+]1C[C@@H](O)[C@@H](O)CO [listing 1 of 2 here] |
| 3.7 | – | – | 15.6 | – | OC[C@@H]1[C@@H](O)[C@H](O)C[S@@+]1C[C@@H](O)[C@@H](O)CO [listing 2 of 2 here] |
